Data published in ChEMBL document CHEMBL1687889, “Antitumor agents. 284. New desmosdumotin B analogues with bicyclic B-ring as cytotoxic and antitubulin agents” (J Med Chem, 2011).
The source made the active and inactive calls. The calls are words filed in the database; no cut-off is given here.

Experiments:
A549 = experiment: Antiproliferative activity against human A549 cells after 3 days by sulforhodamine B assay; assay type: functional; settings: A549, 72 h
Method in brief: (§1)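 Cells grown in RPMI-1640 with 25 mM HEPES, 0.25% sodium bicarbonate, 10% FBS and 100 μg/mL kanamycin. Exposed to compound for 3 days, with at most 0.5% v/v DMSO. Attached cells fixed in cold 50% TCA, stained with 0.4% sulforhodamine B, and the bound dye solubilized. A562 read. GI50 is the concentration giving a 50% absorbance drop versus untreated cells.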

HCT-8 [1] = experiment: Antiproliferative activity against human HCT8 cells at 20 ug/ml after 3 days by sulforhodamine B assay; assay type: functional, cell-based
[2] = Antiproliferative activity against human KBVIN cells after 3 days by sulforhodamine B assay; assay type: functional; settings: 72 h; method in brief: as §1
HepG2 [3] = experiment: Antiproliferative activity against human HepG2 cells after 3 days by sulforhodamine B assay; assay type: functional; settings: HepG2, 72 h
Method in brief: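 Sulforhodamine B assay over 3 days in culture, with at most 0.5% v/v DMSO. Attached cells fixed in cold 50% TCA, stained with 0.4% SRB, and the dye solubilized. Absorbance read at 562 nm. GI50 is the concentration causing a 50% fall in absorbance relative to untreated cells.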

MCF7 [4] = experiment: Antiproliferative activity against human MCF7 cells after 3 days by sulforhodamine B assay; assay type: functional; settings: MCF7, 72 h
PC-3 = experiment: Antiproliferative activity against human PC3 cells after 3 days by sulforhodamine B assay; assay type: functional; settings: PC-3, 72 h
KB = experiment: Antiproliferative activity against human KB cells after 3 days by sulforhodamine B assay; assay type: functional; settings: 72 h; method in brief: as §1
[5] = Displacement of [3H]colchicine from tubulin at 5 uM for 10 mins
Method in brief: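 1.0 μM tubulin incubated with 5.0 μM [3H]colchicine and 5.0 μM inhibitor for 10 min at 37 °C, when control samples reach about 40–60% of maximal colchicine binding. Result given as percent inhibition of colchicine binding.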

[6] = Inhibition of tubulin assembly after 20 mins by turbidimetric assay; settings: read-out: IC50
Method in brief: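 Turbidimetry at 350 nm. 10 μM (1.0 mg/mL) tubulin preincubated with compound for 15 min at 30 °C without GTP, then chilled, and 0.4 mM GTP added. Turbidity followed for 20 min at 30 °C after a temperature jump from 0 °C. IC50 is the concentration halving the turbidity increase relative to control.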

HCT-8 [7] = experiment: Antiproliferative activity against human HCT8 cells after 3 days by sulforhodamine B assay; assay type: functional; settings: HCT-8, 72 h; method in brief: as §1
DU-145 = experiment: Antiproliferative activity against human DU145 cells after 3 days by sulforhodamine B assay; assay type: functional; settings: DU-145, 72 h
HepG2 [8] = experiment: Antiproliferative activity against human HepG2 cells at 20 ug/ml after 3 days by sulforhodamine B assay; assay type: functional, cell-based
MCF7 [9] = experiment: Antiproliferative activity against human MCF7 cells at 20 ug/ml after 3 days by sulforhodamine B assay; assay type: functional, cell-based

| Structure (SMILES) | GI50 (A549) [µM] | Activity (HCT-8 [1]) | GI50 [2] [µM] | GI50 (HepG2 [3]) [µM] | GI50 (MCF7 [4]) [µM] | GI50 (PC-3) [µM] | GI50 (KB) [µM] | inhibition [5] [%] | IC50 [6] [µM] | GI50 (HCT-8 [7]) [µM] | GI50 (DU-145) [µM] | Activity (HepG2 [8]) | Activity (MCF7 [9]) |
| --- | --- | --- | --- | --- | --- | --- | --- | --- | --- | --- | --- | --- | --- |
| CCC1=C(O)c2c(oc(-c3ccc(-c4ccccc4)cc3)cc2=O)C(CC)(CC)C1=O | 18.1 | inactive | 12.1 | 19.3 | 15.7 | 8.45 | 18.1 | – | – | – | – | – | – |
| CCC1=C(O)c2c(oc(-c3ccc4c(c3)OCCO4)cc2=O)C(CC)(CC)C1=O | 1.52 | – | 1.14 | 1.52 | 1.89 | 1.52 | 1.26 | 33 | 6.5 | 2.27 | – | – | – |
| CCC1=C(O)C2=C(OC(c3cccc4ccccc34)CC2=O)C(CC)(CC)C1=O (stereo unspecified) | 7.99 | – | 3.87 | 9.02 | – | 12.6 | 5.93 | – | – | 9.28 | – | – | – |
| CCC1=C(OC)C(CC)(CC)c2oc(-c3cccc4ccccc34)c(Br)c(=O)c2C1=O | 4.77 | – | 9.96 | 14.5 | 11 | 10.8 | 9.13 | – | – | 7.68 | – | – | – |
| CC1=C(O)c2c(oc(-c3csc4ccccc34)cc2=O)C(C)(C)C1=O | 0.23 | – | 0.09 | 0.57 | – | 0.91 | 0.11 | 69 | 2.4 | 1.08 | – | – | – |
| CCC1=C(O)c2c(oc(-c3ccc4cc(OC)ccc4c3)cc2=O)C(CC)(CC)C1=O | 16.8 | – | 9.57 | 13.4 | 8.37 | 4.78 | 10.8 | – | – | 12 | – | – | – |
| CCC1=C(O)c2c(oc(-c3cnc4ccccc4c3)cc2=O)C(CC)(CC)C1=O | 12.8 | – | 14.9 | 14.9 | 19.3 | 12.8 | 15.4 | – | – | 12.8 | – | – | – |
| CCC1=C(OC)C(CC)(CC)c2oc(-c3cccc4ccccc34)cc(=O)c2C1=O | 16.7 | – | 9.7 | 20.7 | 20.9 | 14.7 | 11.2 | – | – | 11.7 | – | – | – |
| CCC1=C(O)c2c(oc(-c3cccc4ccccc34)cc2=S)C(CC)(CC)C1=S | 5.95 | – | 5.95 | 24.1 | 14.1 | 24.1 | 7.38 | – | – | 13.3 | – | – | – |
| CCC1=C(O)c2c(oc(-c3cccc4ccccc34)cc2=O)C(CC)(CC)C1=O [2-(NAPHTHALEN-1-YL)-6,8,8-TRIETHYL DESMOSDUMOTIN B] | 1.55 | – | 0.77 | 2.06 | 1.55 | 1.03 | 1.55 | 43 | 2.3 | 1.03 | – | – | – |
| CCC1=C(O)c2c(oc(-c3csc4ccc(Br)cc34)cc2=O)C(CC)(CC)C1=O | 42.2 | – | 10.6 | 30.6 | – | 38 | 26.4 | – | – | 42.2 | 31.7 | – | – |
| CCC1=C(O)c2c(oc(-c3c(OC)ccc4sccc34)cc2=O)C(CC)(CC)C1=O | 66 | – | 11.1 | 24.8 | – | 51.9 | 11.3 | – | – | 19.6 | 21.5 | – | – |
| CCC1=C(O)c2c(oc(-c3ccc4c5c(cccc35)CC4)cc2=O)C(CC)(CC)C1=O | 6.04 | – | 1.93 | 4.59 | 3.62 | 6.04 | 2.17 | – | – | 2.42 | – | – | – |
| CCC1=C(O)c2c(oc(-c3ccc4c(c3)OCO4)cc2=O)C(CC)(CC)C1=O | 26.2 | – | 17 | 11.8 | 11.3 | 5.24 | 18.3 | – | – | 13.1 | – | – | – |
| CC1=C(O)c2c(oc(-c3ccc(C)c4ccccc34)cc2=O)C(C)(C)C1=O | 1.25 | – | 0.72 | 1.33 | – | 13.3 | 0.61 | 37 | 2.5 | 2.56 | – | – | – |
| CCC1=C(O)c2c(oc(-c3c(C)ccc4ccccc34)cc2=O)C(CC)(CC)C1=O | 17.4 | – | 19.9 | 16.7 | 13.7 | 12.4 | 19.9 | – | – | 17.4 | – | – | – |

| Structure (SMILES) | GI50 (A549) [µM] | Activity (HCT-8 [1]) | GI50 [2] [µM] | GI50 (HepG2 [3]) [µM] | GI50 (MCF7 [4]) [µM] | GI50 (PC-3) [µM] | GI50 (KB) [µM] | inhibition [5] [%] | IC50 [6] [µM] | GI50 (HCT-8 [7]) [µM] | GI50 (DU-145) [µM] | Activity (HepG2 [8]) | Activity (MCF7 [9]) |
| --- | --- | --- | --- | --- | --- | --- | --- | --- | --- | --- | --- | --- | --- |
| CC1=C(O)c2c(oc(-c3cccc4ccccc34)cc2=O)C(C)(C)C1=O [2-(NAPHTHALEN-1-YL)DESMOSDUMOTIN B] | 1.73 | – | 0.58 | – | 1.73 | 1.45 | 0.29 | – | – | 1.16 | – | – | – |
| CC[C@]1(O)C[C@H]2CN(CCc3c([nH]c4ccccc34)[C@@](C(=O)OC)(c3cc4c(cc3OC)N(C=O)[C@H]3[C@@](O)(C(=O)OC)[C@H](OC(C)=O)[C@]5(CC)C=CCN6CC[C@]43[C@@H]65)C2)C1 [VINCRISTINE] | 0.007 | – | 9.09 | – | – | – | 0.004 | – | – | 0.036 | – | – | – |
| CCC1=C(O)c2c(oc(-c3ccc(OC)c4ccccc34)cc2=O)C(CC)(CC)C1=O | 1.48 | – | 1.56 | 1.48 | 3.59 | 2.39 | 1.67 | 31 | 2.7 | 3.35 | – | – | – |
| CCC1=C(O)c2c(oc(-c3cccc4ccccc34)cc2=O)C(CC)(CC)C1=S | 1.86 | – | 2.7 | 8.42 | 3.22 | 16.6 | 1.41 | – | – | 8.17 | – | – | – |
| CCCC1=C(O)c2c(oc(-c3cccc4ccccc34)cc2=O)C(CCC)(CCC)C1=O | 23.3 | – | – | – | – | 17.4 | 18.6 | – | – | 23.3 | – | inactive | inactive |
| CCC1=C(O)c2c(oc(-c3cc4ccccc4s3)cc2=O)C(CC)(CC)C1=O | 14 | – | 9.9 | 15.7 | 15.2 | 3.81 | 11.2 | – | – | 19 | – | – | – |
| CCC1=C(O)c2c(oc(-c3csc4ccc(C)cc34)cc2=O)C(CC)(CC)C1=O | > 98 | – | > 98 | > 98 | – | > 98 | 53.9 | – | – | 93.1 | > 98 | – | – |
| CC1=C(O)c2c(oc(-c3ccc4c(c3)OCCO4)cc2=O)C(C)(C)C1=O | – | – | 0.65 | 23.7 | – | 1.5 | 0.76 | 36 | 3.7 | 1.3 | – | – | – |
| CCC1=C(O)c2c(oc(-c3cn(C)c4ccccc34)cc2=O)C(CC)(CC)C1=O | 5.63 | – | 2.81 | 21.7 | 17.4 | 20.5 | 18.7 | – | – | 15.9 | – | – | – |
| CCC1=C(O)c2c(oc(-c3cc4ccccc4o3)cc2=O)C(CC)(CC)C1=O | 17.2 | – | 14.6 | 15.1 | – | 5.82 | 14.8 | – | – | 5.82 | – | – | inactive |
| CCC1=C(O)c2c(oc(-c3ccc4sccc4c3)cc2=O)C(CC)(CC)C1=O | > 25 | – | > 25 | > 25 | – | > 25 | 11.2 | – | – | > 25 | 10.4 | – | – |
| CCC1=C(O)c2c(oc(-c3cccc4ccsc34)cc2=O)C(CC)(CC)C1=O | 5.84 | – | 0.94 | 1.9 | – | 3.81 | 2.49 | – | – | 11.2 | 0.74 | – | – |
| CCC1=C(O)c2c(oc(-c3ccc(C)c4ccccc34)cc2=O)C(CC)(CC)C1=O | 0.5 | – | 0.27 | 1.24 | 0.75 | 2.49 | 0.47 | 50 | 2.7 | 0.62 | – | – | – |
| CCC1=C(O)c2c(oc(-c3sc4ccccc4c3C)cc2=O)C(CC)(CC)C1=O | > 25 | – | > 25 | > 25 | – | > 25 | > 25 | – | – | > 25 | > 25 | – | – |
| CCC1=C(O)c2c(oc(-c3cc4ccccc4c4ccccc34)cc2=O)C(CC)(CC)C1=O [6,8,8-TRIETHYL-2-(PHENANTHREN-9-YL) DESMOSDUMOTIN B] | 18.3 | – | 9.82 | – | 9.13 | 13.7 | 11.4 | – | – | 12.8 | – | – | – |
| CCC1=C(O)c2c(oc(-c3coc4ccccc34)cc2=O)C(CC)(CC)C1=O | 9.79 | – | 2.09 | 17.7 | – | 28 | 4.5 | – | – | 15.6 | – | – | – |
